Measured values: ChEMBL document CHEMBL1821564, “3-Acetyl-2,5-diaryl-2,3-dihydro-1,3,4-oxadiazoles: a new scaffold for the selective inhibition of monoamine oxidase B” (J Med Chem, 2011)

Key:
[1] = target: T1, Amine oxidase [flavin-containing] B (Homo sapiens, UniProt P27338); assay: Inhibition of human recombinant MAO-B expressed in BTI-TN-5B1-4 insect cells using p-tyramine substrate by Amplex Red MAO assay
T1 sequence (P27338 whole entry): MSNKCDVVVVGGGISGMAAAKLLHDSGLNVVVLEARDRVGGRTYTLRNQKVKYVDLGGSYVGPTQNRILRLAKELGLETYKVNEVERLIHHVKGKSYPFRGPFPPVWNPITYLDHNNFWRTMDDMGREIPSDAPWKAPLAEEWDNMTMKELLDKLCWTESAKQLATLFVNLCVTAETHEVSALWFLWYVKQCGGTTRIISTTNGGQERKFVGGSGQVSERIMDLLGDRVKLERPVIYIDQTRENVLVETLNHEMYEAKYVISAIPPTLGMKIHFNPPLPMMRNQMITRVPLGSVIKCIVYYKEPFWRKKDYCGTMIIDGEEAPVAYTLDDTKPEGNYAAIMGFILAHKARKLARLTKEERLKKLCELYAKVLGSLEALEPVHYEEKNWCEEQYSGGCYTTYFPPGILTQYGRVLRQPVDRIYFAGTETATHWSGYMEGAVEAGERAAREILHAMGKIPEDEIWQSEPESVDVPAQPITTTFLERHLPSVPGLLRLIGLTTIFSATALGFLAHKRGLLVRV
In short: (§1)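 Microsomal hMAO-A or hMAO-B from baculovirus-infected BTI-TN-5B1-4 insect cells, with p-tyramine substrate. H2O2 production was read with the Amplex Red reagent. Highest concentration tested was 100 μM, limited by precipitation. Compounds were checked for no direct reaction with Amplex Red. IC50 is the mean ± SEM of five experiments.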

[2] = target: T1, Amine oxidase [flavin-containing] B; assay: Inhibition of human recombinant MAO-B expressed in BTI-TN-5B1-4 insect cells at 100 uM using p-tyramine substrate by Amplex Red MAO assay; conditions: bti-tn-5b1-4, 100 µM; in short: as §1
[3] = target: T2, Amine oxidase [flavin-containing] A (Homo sapiens, UniProt P21397); assay: Inhibition of human recombinant MAO-A activity expressed in BTI-TN-5B1-4 insect cells at 100 uM using p-tyramine substrate by Amplex Red MAO assay; conditions: bti-tn-5b1-4, 100 µM; in short: as §1
T2 sequence (P21397 whole entry): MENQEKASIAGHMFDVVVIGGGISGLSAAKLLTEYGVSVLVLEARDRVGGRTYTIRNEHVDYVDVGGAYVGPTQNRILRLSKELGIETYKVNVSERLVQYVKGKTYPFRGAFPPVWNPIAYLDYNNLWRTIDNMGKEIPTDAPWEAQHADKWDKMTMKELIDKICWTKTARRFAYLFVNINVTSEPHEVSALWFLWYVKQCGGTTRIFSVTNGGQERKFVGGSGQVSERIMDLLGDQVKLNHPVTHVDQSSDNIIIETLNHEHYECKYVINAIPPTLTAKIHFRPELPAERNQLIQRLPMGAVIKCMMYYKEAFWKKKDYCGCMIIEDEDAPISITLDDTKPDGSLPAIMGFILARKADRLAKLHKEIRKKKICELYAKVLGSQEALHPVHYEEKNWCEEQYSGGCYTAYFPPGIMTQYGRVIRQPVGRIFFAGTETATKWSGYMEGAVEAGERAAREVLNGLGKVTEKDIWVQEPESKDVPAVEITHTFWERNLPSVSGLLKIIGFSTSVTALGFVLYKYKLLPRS

Homo sapiens = species on record: Homo sapiens; assay: Selectivity index, ratio of IC50 for human recombinant MAO-A to IC50 for human recombinant MAO-B

Compound	IC50 ([1]; bti-tn-5b1-4) [µM]	inhibition (INH) [2]	inhibition (INH) [3]	Ratio IC50 (Homo sapiens)	IC50 [1] [µM]
CC(=O)N1N=C(c2ccc([N+](=O)[O-])cc2)OC1c1ccc(Cl)cc1 (stereo not given)	–	–	Not Active	> 822	0.122
CC(=O)N1N=C(c2ccc(Cl)cc2)OC1c1ccc(Cl)cc1 (stereo in doubt; 4p) [listing 1 of 2 here]	–	–	Not Active	–	0.115
CC(=O)N1N=C(c2ccc(Cl)cc2)OC1c1ccc(Cl)cc1 (racemic) [listing 1 of 2 here]	0.115	–	–	–	–
CC(=O)N1N=C(c2ccc(Br)cc2)O[C@@H]1c1ccc(Cl)cc1	–	–	Not Active	> 1210	0.0825
CC(=O)N1N=C(c2ccncc2)OC1c1ccc(Cl)cc1 (stereo not given)	–	Not Active	Not Active	–	–
COc1ccc(C2OC(c3ccc(C)cc3)=NN2C(C)=O)cc1 (stereo not given)	–	–	Not Active	> 1.34	74.7
CC(=O)N1N=C(c2ccc(Br)cc2)OC1c1ccc(Cl)cc1 (stereo in doubt; 4s) [listing 1 of 2 here]	–	–	–	> 453	–
COc1ccc(C2OC(c3ccncc3)=NN2C(C)=O)cc1OC (stereo not given)	–	Not Active	Not Active	–	–
CC(=O)N1N=C(c2ccc(Br)cc2)OC1c1ccc(Cl)cc1 (racemic) [listing 1 of 2 here]	0.221	–	–	–	–
CC(=O)N1N=C(c2ccc(Cl)cc2)O[C@H]1c1ccc(Cl)cc1	–	Not Active	Not Active	–	–
CC(=O)N1N=C(c2ccc(Br)cc2)OC1c1ccc(Cl)cc1 (racemic) [listing 2 of 2 here]	–	–	–	> 453	–
COc1ccc(C2OC(c3ccc(C)cc3)=NN2C(C)=O)cc1OC (stereo not given)	–	Not Active	Not Active	–	–
CC(=O)N1N=C(c2ccc(Br)cc2)O[C@H]1c1ccc(Cl)cc1	–	Not Active	Not Active	–	–
CC(=O)N1N=C(c2ccc(Cl)cc2)OC1c1ccc(Cl)cc1 (racemic) [listing 2 of 2 here]	–	–	–	> 867	–
CC(=O)N1N=C(c2ccc(Cl)cc2)O[C@@H]1c1ccc(Cl)cc1	–	–	Not Active	> 994	0.101
CC(=O)N1N=C(c2ccc(Br)cc2)OC1c1ccc(Cl)cc1 (stereo in doubt; 4s) [listing 2 of 2 here]	–	–	Not Active	–	0.221
CC(=O)N1N=C(c2ccncc2)OC1c1ccc(Cl)cc1Cl (stereo not given)	–	Not Active	Not Active	–	–
CC(=O)N1N=C(c2ccc(Cl)cc2)OC1c1ccc(Cl)cc1 (stereo in doubt; 4p) [listing 2 of 2 here]	–	–	–	> 867	–
CC(=O)N1N=C(c2ccc(C)cc2)OC1c1ccc(Cl)cc1Cl (stereo not given)	–	Not Active	Not Active	–	–
COc1ccc(C2=NN(C(C)=O)C(c3ccc(Cl)cc3)O2)cc1 (stereo not given)	–	Not Active	Not Active	–	–
COc1ccc(C2OC(c3ccncc3)=NN2C(C)=O)cc1 (stereo not given)	–	Not Active	Not Active	–	–

More lines, now with the values ahead:

IC50 ([1]; bti-tn-5b1-4) [µM]	inhibition (INH) [2]	inhibition (INH) [3]	Ratio IC50 (Homo sapiens)	IC50 [1] [µM]	Compound
19.4	–	–	–	–	CC(=O)N1N=C(c2ccccc2)OC1c1ccc(C)cc1 (racemic) [listing 1 of 2 here]
–	Not Active	Not Active	–	–	CC(=O)N1N=C(c2ccccc2)OC1c1ccc([N+](=O)[O-])cc1 (stereo not given)
–	–	Not Active	> 1.5	66.6	CC(=O)N1N=C(c2ccc(C)cc2)OC1c1ccc(C)cc1 (stereo not given)
–	Not Active	Not Active	–	–	CC(=O)N1N=C(c2ccc(C)cc2)OC1c1ccc(Cl)cc1 (stereo not given)
–	Not Active	Not Active	–	–	CC(=O)N1N=C(c2ccccc2)OC1c1ccc(N(C)C)cc1 (stereo not given)
–	Not Active	Not Active	–	–	CC(=O)N1N=C(c2ccccc2)OC1c1ccc(Cl)cc1 (stereo not given)
–	Not Active	Not Active	–	–	CC(=O)N1N=C(c2ccncc2)OC1c1ccc(C)cc1 (stereo not given)
–	–	Not Active	> 2.14	46.8	CC(=O)N1N=C(c2ccncc2)OC1c1ccc(N(C)C)cc1 (stereo not given)
–	–	Not Active	> 12	8.46	CC(=O)N1N=C(c2ccccc2)O[C@@H]1c1ccc(C)cc1
–	–	–	> 5.2	–	CC(=O)N1N=C(c2ccccc2)OC1c1ccc(C)cc1 (racemic) [listing 2 of 2 here]
–	–	–	> 5.2	–	CC(=O)N1N=C(c2ccccc2)OC1c1ccc(C)cc1 (stereo in doubt; 4y) [listing 1 of 2 here]
–	–	Not Active	> 10	9.53	CC(=O)N1N=C(c2ccccc2)OC1c1ccc(F)cc1 (stereo not given)
–	Not Active	Not Active	–	–	CC(=O)N1N=C(c2ccc(C)cc2)OC1c1ccc(N(C)C)cc1 (stereo not given)
–	Not Active	Not Active	–	–	CC(=O)N1N=C(c2ccccc2)OC1c1ccccc1 (stereo not given)
–	Not Active	Not Active	–	–	CC(=O)N1N=C(c2ccncc2)OC1c1ccccc1 (stereo not given)
–	–	Not Active	> 19	5.16	COc1ccc(C2OC(c3ccccc3)=NN2C(C)=O)cc1 (stereo not given)
–	–	Not Active	–	19.4	CC(=O)N1N=C(c2ccccc2)OC1c1ccc(C)cc1 (stereo in doubt; 4y) [listing 2 of 2 here]
–	Not Active	Not Active	–	–	CC(=O)N1N=C(c2ccccc2)O[C@H]1c1ccc(C)cc1
–	Not Active	Not Active	–	–	CC(=O)N1N=C(c2ccc(C)cc2)OC1c1ccccc1 (stereo not given)
